Columns and labels:
[1] = system: Leishmania infantum promastigote forms; experiment: In vitro activity on promastigote; type: cell-based
[2] = system: Leishmania infantum amastigote forms; experiment: In vitro activity on amastigote; type: cell-based
J774.2 macrophages = experiment: Cytotoxicity in J774.2 macrophages; type: cell-based; details: Mus musculus, J774.2, 72 h, read-out: Toxicity in macrophages IC50
[3] = system: Leishmania braziliensis promastigote forms; experiment: In vitro activity on promastigote; type: cell-based
How it was run: (§1)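 Extracellular promastigotes were tested at 1, 10, 25 and 200 µM, and IC50 was derived by linear regression from Kc values, averaging four determinations.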

[4] = system: Leishmania braziliensis amastigote forms; experiment: In vitro activity on amastigote; type: cell-based
How it was run: (§2)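 J774.2 macrophages were infected with promastigotes, which became intracellular amastigotes within 1 day; test compounds were then added. IC50 came from linear regression of Kc values at 1, 10, 25 and 200 µM, averaging four determinations.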

[5] = system: Leishmania donovani promastigote forms; experiment: In vitro activity on promastigote; type: cell-based
How it was run: as §1

[6] = system: Leishmania donovani amastigote forms; experiment: In vitro activity on amastigote; type: cell-based
How it was run: as §2

[7] = system: Trypanosoma cruzi SN3 epimastigote forms; experiment: Epimastigote assay, T. cruzi SN3; type: cell-based
How it was run: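 SN3 epimastigotes (Rhodnius prolixus isolate, Colombia) were grown at 28 °C in Grace's Insect Medium + 10% inactivated FBS. Exponential-phase cells were plated at 5×10^4 parasites/well with test compound in MTL medium at 100, 50, 25, 12,5 and 6,25 µM. Counts after 72 h used a Neubauer chamber. IC50 came from linear regression of Kc values; SI = Vero IC50/epimastigote IC50.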

[8] = system: Trypanosoma cruzi SN3 amastigote forms; experiment: Amastigote assay, T. cruzi SN3; type: cell-based
How it was run: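 Vero cells in RPMI + 10% inactivated FBS (37 °C, 5% CO2) were seeded at 1×10^4 cells/well on coverslips for 2 days. They were infected 10:1 with SN3 metacyclic forms, obtained by 12-day culture of epimastigotes at 28 °C in modified Grace's medium (~40% metacyclic). After 24 h, cells were washed and exposed to 6.25–100 µM for 72 h. Giemsa-stained amastigotes were counted; IC50 from four determinations; SI used Vero IC50.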

[9] = system: Trypanosoma cruzi SN3 trypomastigote forms; experiment: Trypomastigote activity, T. cruzi SN3; type: cell-based
Vero cells = experiment: Cytotoxicity in Vero cells; type: cell-based; details: Chlorocebus sabaeus, Vero, 72 h, read-out: Vero cells toxicity IC50
How it was run: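 Vero cells were grown in RPMI + 10% inactivated FBS at 37 °C in humidified 5% CO2. They were resuspended at 1×10^5 cells/mL, cultured 2 days, then given fresh medium with test compound for 72 h. Viability was read by flow cytometry. IC50 was derived by linear regression from Kc values; results average four determinations.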

[10] = system: Fe-SOD in T. cruzi epimastigotes; experiment: Fe-SOD inhibition, T. cruzi; type: biochemical, Trypanosoma cruzi; details: extent reached in the tested concentration range (Figure 9)
How it was run: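 Promastigotes or T. cruzi epimastigotes were grown in MTL (HBSS + 10% heat-inactivated FBS) at 26 °C to ~1×10^7/mL. Log-phase cells were pelleted and held 24 h at 27 °C to excrete SOD. Filtered supernatant was fractionated with 35% then 85% ammonium sulphate and desalted on Sephadex G-25. Activity was measured as NBT reduction (methionine, riboflavin, Triton X-100) at 560 nm before and after 10 min UV illumination.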

[11] = L. infantum, IC50 macrophages toxicity/IC50 activity
[12] = L. braziliensis, IC50 macrophages toxicity/IC50 activity
[13] = L. donovani, IC50 macrophages toxicity/IC50 activity
[14] = T. cruzi SN3, IC50 Vero cell toxicity/IC50 activity

IC50 ([1]; Leishmania infantum, read-out: Activity IC50 Promastigote forms): 14.7 ± 0.6 µM
IC50 ([2]; Leishmania infantum, read-out: Activity IC50 Amastigote forms): 11.9 ± 0.7 µM
IC50 ([3]; Leishmania braziliensis, read-out: Activity IC50 Promastigote forms): 7.6 ± 0.5 µM
IC50 ([4]; Leishmania braziliensis, read-out: Activity IC50 Amastigote forms): 6.6 ± 0.6 µM
IC50 ([5]; Leishmania donovani, read-out: Activity IC50 Promastigote forms): 2 ± 0.4 µM
IC50 ([6]; Leishmania donovani, read-out: Activity IC50 Amastigote forms): 2.7 ± 0.3 µM
IC50 ([7]; Trypanosoma cruzi, read-out: Activity IC50 Epimastigote forms): 9.4 ± 0.7 µM
IC50 ([8]; Trypanosoma cruzi, read-out: Activity IC50 Amastigote forms): 2.4 µM
IC50 ([9]; Trypanosoma cruzi, read-out: Activity IC50 Trypomastigote forms): 1.3 ± 0.6 µM
extent of inhibition of enzyme activity [10]: approximately 50%
SMILES: c1ccc2c(NCCCn3ccnc3)ncnc2c1 [3 b, N ‐[3‐(1H‐imidazol‐1‐yl)propyl]quinazolin‐4‐amine]
Selectivity index Promastigote forms [1, 11]: 3
Selectivity index Amastigote forms [2, 11]: 4
IC50 (J774.2 macrophages): 45.9 ± 2.8 µM
Selectivity index Promastigote forms [3, 12]: 6
Selectivity index Amastigote forms [4, 12]: 7
Selectivity index Promastigote forms [5, 13]: 23
Selectivity index Amastigote forms [6, 13]: 17
Selectivity index Epimastigote forms [7, 14]: 13
Selectivity index Amastigote forms [8, 14]: 50
Selectivity index Trypomastigote forms [9, 14]: 93
IC50 (Vero cells): 121 ± 6.3 µM
